Measurements as given in ChEMBL document CHEMBL4689842, “EUbOPEN Chemogenomics Library wave 1” (2021).

Test system: U2OS
Assay: Multiplex assay against U2OS
Assay type: toxicity, cell-based
Settings: human
Summary of the method: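 Cells were classed with CellPathfinder machine-learning gating, first as Hoechst high-intensity objects or normal cells, then (normal cells) as healthy, pyknosed or fragmented nuclei, and finally (pyknosed cells) as mitotic or apoptotic. Staining of live cells at seeding used Hoechst33342, BioTracker Green Microtubule Cytoskeleton Dye, MitoTracker Red and Annexin V Alexa Fluor 680, with imaging on a CQ1 microscope at 37°C and 5% CO2 after compound addition. Tubulin, mitochondrial-mass and membrane-permeability phenotypes are per cents of healthy-nucleus cells.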

[1] = 12 h, 1 µM, compound concentration 1 uM, replicate 1
[2] = 12 h, 1 µM, compound concentration 1 uM, replicate 2
[3] = 12 h, 10 µM, compound concentration 10 uM, replicate 1
[4] = 12 h, 10 µM, compound concentration 10 uM, replicate 2
[5] = 24 h, 1 µM, compound concentration 1 uM, replicate 1
[6] = 24 h, 1 µM, compound concentration 1 uM, replicate 2
[7] = 24 h, 10 µM, compound concentration 10 uM, replicate 1
[8] = 24 h, 10 µM, compound concentration 10 uM, replicate 2
[9] = 48 h, 1 µM, compound concentration 1 uM, replicate 1
[10] = 48 h, 1 µM, compound concentration 1 uM, replicate 2
[11] = 48 h, 10 µM, compound concentration 10 uM, replicate 1
[12] = 48 h, 10 µM, compound concentration 10 uM, replicate 2

## CCOc1cc(C(=O)N2CCC(N3CCN(C)CC3)CC2)ccc1Nc1ncc2c(n1)N(C1CCCC1)c1ccccc1C(=O)N2C
[1]
  Population Apoptotic (%): 73%
  Population Fragmented Nuclei (%): 14%
  Population Healthy Nuclei (%): 70%
  Population Hoechst High Intensity Objects (%): 6%
  Population Membrane Permeable-Phenotype (%): 8%
  Population Mitochondria Different-Phenotype (%): 75%
  Population Mitotic Cells (%): 26%
  Population Normal (%): 93%
  Population Pyknosed Nuclei (%): 15%
  Population Tubulin-Different-Phenotype (%): 69%
  Total Cell Count: 153
[2]
  Population Apoptotic (%): 75%
  Population Fragmented Nuclei (%): 6%
  Population Healthy Nuclei (%): 80%
  Population Hoechst High Intensity Objects (%): 10%
  Population Membrane Permeable-Phenotype (%): 4%
  Population Mitochondria Different-Phenotype (%): 76%
  Population Mitotic Cells (%): 25%
  Population Normal (%): 89%
  Population Pyknosed Nuclei (%): 12%
  Population Tubulin-Different-Phenotype (%): 48%
  Total Cell Count: 67
[3]
  Population Apoptotic (%): 83%
  Population Fragmented Nuclei (%): 19%
  Population Healthy Nuclei (%): 48%
  Population Hoechst High Intensity Objects (%): 7%
  Population Membrane Permeable-Phenotype (%): 95%
  Population Mitochondria Different-Phenotype (%): 97%
  Population Mitotic Cells (%): 16%
  Population Normal (%): 92%
  Population Pyknosed Nuclei (%): 32%
  Population Tubulin-Different-Phenotype (%): 100%
  Total Cell Count: 181
[4]
  Population Apoptotic (%): 92%
  Population Fragmented Nuclei (%): 21%
  Population Healthy Nuclei (%): 50%
  Population Hoechst High Intensity Objects (%): 6%
  Population Membrane Permeable-Phenotype (%): 93%
  Population Mitotic Cells (%): 7%
  Population Normal (%): 93%
  Population Pyknosed Nuclei (%): 27%
  Total Cell Count: 69
[5]
  Population Apoptotic (%): 50%
  Population Healthy Nuclei (%): 61%
  Population Hoechst High Intensity Objects (%): 4%
  Population Membrane Permeable-Phenotype (%): 2%
  Population Mitochondria Different-Phenotype (%): 64%
  Population Mitotic Cells (%): 50%
  Population Normal (%): 95%
  Population Pyknosed Nuclei (%): 22%
  Population Tubulin-Different-Phenotype (%): 17%
  Total Cell Count: 142
[6]
  Population Apoptotic (%): 22%
  Population Fragmented Nuclei (%): 16%
  Population Healthy Nuclei (%): 72%
  Population Hoechst High Intensity Objects (%): 5%
  Population Membrane Permeable-Phenotype (%): 5%
  Population Mitochondria Different-Phenotype (%): 65%
  Population Mitotic Cells (%): 77%
  Population Normal (%): 94%
  Population Pyknosed Nuclei (%): 11%
  Population Tubulin-Different-Phenotype (%): 27%
  Total Cell Count: 71
[7]
  Population Apoptotic (%): 92%
  Population Fragmented Nuclei (%): 23%
  Population Healthy Nuclei (%): 17%
  Population Hoechst High Intensity Objects (%): 7%
  Population Membrane Permeable-Phenotype (%): 93%
  Population Mitochondria Different-Phenotype (%): 100%
  Population Mitotic Cells (%): 7%
  Population Normal (%): 92%
  Total Cell Count: 215
[8]
  Population Apoptotic (%): 88%
  Population Fragmented Nuclei (%): 10%
  Population Healthy Nuclei (%): 30%
  Population Hoechst High Intensity Objects (%): 11%
  Population Membrane Permeable-Phenotype (%): 100%
  Population Mitochondria Different-Phenotype (%): 96%
  Population Mitotic Cells (%): 11%
  Population Normal (%): 88%
  Population Pyknosed Nuclei (%): 59%
  Population Tubulin-Different-Phenotype (%): 100%
  Total Cell Count: 85
[9]
  Population Apoptotic (%): 53%
  Population Fragmented Nuclei (%): 15%
  Population Healthy Nuclei (%): 64%
  Population Hoechst High Intensity Objects (%): 3%
  Population Membrane Permeable-Phenotype (%): 1%
  Population Mitochondria Different-Phenotype (%): 28%
  Population Mitotic Cells (%): 46%
  Population Normal (%): 96%
  Population Pyknosed Nuclei (%): 19%
  Population Tubulin-Different-Phenotype (%): 9%
  Total Cell Count: 151
[10]
  Population Apoptotic (%): 42%
  Population Fragmented Nuclei (%): 13%
  Population Healthy Nuclei (%): 72%
  Population Hoechst High Intensity Objects (%): 5%
  Population Membrane Permeable-Phenotype (%): 12%
  Population Mitochondria Different-Phenotype (%): 40%
  Population Mitotic Cells (%): 57%
  Population Normal (%): 94%
  Population Pyknosed Nuclei (%): 14%
  Population Tubulin-Different-Phenotype (%): 25%
  Total Cell Count: 81
[11]
  Population Apoptotic (%): 93%
  Population Fragmented Nuclei (%): 34%
  Population Healthy Nuclei (%): 1%
  Population Hoechst High Intensity Objects (%): 14%
  Population Membrane Permeable-Phenotype (%): 100%
  Population Mitochondria Different-Phenotype (%): 100%
  Population Mitotic Cells (%): 6%
  Population Normal (%): 85%
  Population Pyknosed Nuclei (%): 63%
  Population Tubulin-Different-Phenotype (%): 100%
  Total Cell Count: 281
[12]
  Population Apoptotic (%): 100%
  Population Fragmented Nuclei (%): 16%
  Population Healthy Nuclei (%): 20%
  Population Hoechst High Intensity Objects (%): 18%
  Population Membrane Permeable-Phenotype (%): 93%
  Population Mitochondria Different-Phenotype (%): 86%
  Population Mitotic Cells (%): 0%
  Population Normal (%): 81%
  Population Pyknosed Nuclei (%): 62%
  Population Tubulin-Different-Phenotype (%): 93%
  Total Cell Count: 103

## Cc1cc(C)c(S(=O)(=O)N(Cc2ccc(-c3cccc(S(C)(=O)=O)c3)cc2)Cc2ccc(C(F)(F)F)o2)c(C)c1
[1]
  Population Apoptotic (%): 50%
  Population Fragmented Nuclei (%): 9%
  Population Healthy Nuclei (%): 84%
  Population Hoechst High Intensity Objects (%): 7%
  Population Membrane Permeable-Phenotype (%): 4%
  Population Mitochondria Different-Phenotype (%): 18%
  Population Mitotic Cells (%): 50%
  Population Normal (%): 92%
  Population Pyknosed Nuclei (%): 6%
  Population Tubulin-Different-Phenotype (%): 12%
  Total Cell Count: 77
[2]
  Population Apoptotic (%): 66%
  Population Fragmented Nuclei (%): 15%
  Population Healthy Nuclei (%): 80%
  Population Hoechst High Intensity Objects (%): 6%
  Population Membrane Permeable-Phenotype (%): 3%
  Population Mitochondria Different-Phenotype (%): 21%
  Population Mitotic Cells (%): 33%
  Population Normal (%): 93%
  Population Pyknosed Nuclei (%): 3%
  Population Tubulin-Different-Phenotype (%): 27%
  Total Cell Count: 72
[3]
  Population Apoptotic (%): 31%
  Population Fragmented Nuclei (%): 8%
  Population Healthy Nuclei (%): 81%
  Population Hoechst High Intensity Objects (%): 5%
  Population Membrane Permeable-Phenotype (%): 58%
  Population Mitochondria Different-Phenotype (%): 27%
  Population Mitotic Cells (%): 68%
  Population Normal (%): 94%
  Population Pyknosed Nuclei (%): 10%
  Population Tubulin-Different-Phenotype (%): 85%
  Total Cell Count: 104
[4]
  Population Apoptotic (%): 0%
  Population Fragmented Nuclei (%): 14%
  Population Healthy Nuclei (%): 77%
  Population Hoechst High Intensity Objects (%): 22%
  Population Membrane Permeable-Phenotype (%): 3%
  Population Mitochondria Different-Phenotype (%): 3%
  Population Mitotic Cells (%): 100%
  Population Normal (%): 77%
  Population Pyknosed Nuclei (%): 8%
  Population Tubulin-Different-Phenotype (%): 11%
  Total Cell Count: 81
[5]
  Population Apoptotic (%): 40%
  Population Fragmented Nuclei (%): 10%
  Population Healthy Nuclei (%): 82%
  Population Hoechst High Intensity Objects (%): 3%
  Population Membrane Permeable-Phenotype (%): 3%
  Population Mitochondria Different-Phenotype (%): 13%
  Population Mitotic Cells (%): 60%
  Population Normal (%): 96%
  Population Pyknosed Nuclei (%): 7%
  Population Tubulin-Different-Phenotype (%): 9%
  Total Cell Count: 89
[6]
  Population Apoptotic (%): 0%
  Population Fragmented Nuclei (%): 14%
  Population Healthy Nuclei (%): 80%
  Population Hoechst High Intensity Objects (%): 1%
  Population Membrane Permeable-Phenotype (%): 5%
  Population Mitochondria Different-Phenotype (%): 18%
  Population Mitotic Cells (%): 100%
  Population Normal (%): 98%
  Population Pyknosed Nuclei (%): 5%
  Population Tubulin-Different-Phenotype (%): 32%
  Total Cell Count: 86
[7]
  Population Apoptotic (%): 41%
  Population Fragmented Nuclei (%): 11%
  Population Healthy Nuclei (%): 71%
  Population Hoechst High Intensity Objects (%): 6%
  Population Membrane Permeable-Phenotype (%): 47%
  Population Mitochondria Different-Phenotype (%): 32%
  Population Mitotic Cells (%): 58%
  Population Normal (%): 93%
  Population Pyknosed Nuclei (%): 17%
  Population Tubulin-Different-Phenotype (%): 87%
  Total Cell Count: 133
[8]
  Population Apoptotic (%): 14%
  Population Fragmented Nuclei (%): 15%
  Population Hoechst High Intensity Objects (%): 10%
  Population Membrane Permeable-Phenotype (%): 5%
  Population Mitochondria Different-Phenotype (%): 10%
  Population Mitotic Cells (%): 85%
  Population Normal (%): 89%
  Population Pyknosed Nuclei (%): 13%
  Population Tubulin-Different-Phenotype (%): 15%
  Total Cell Count: 109
[9]
  Population Apoptotic (%): 64%
  Population Fragmented Nuclei (%): 6%
  Population Healthy Nuclei (%): 83%
  Population Hoechst High Intensity Objects (%): 3%
  Population Membrane Permeable-Phenotype (%): 1%
  Population Mitochondria Different-Phenotype (%): 7%
  Population Mitotic Cells (%): 35%
  Population Normal (%): 96%
  Population Pyknosed Nuclei (%): 9%
  Population Tubulin-Different-Phenotype (%): 4%
  Total Cell Count: 116
[10]
  Population Apoptotic (%): 50%
  Population Fragmented Nuclei (%): 9%
  Population Healthy Nuclei (%): 84%
  Population Hoechst High Intensity Objects (%): 2%
  Population Membrane Permeable-Phenotype (%): 6%
  Population Mitochondria Different-Phenotype (%): 25%
  Population Mitotic Cells (%): 50%
  Population Normal (%): 97%
  Population Pyknosed Nuclei (%): 5%
  Population Tubulin-Different-Phenotype (%): 34%
  Total Cell Count: 123
[11]
  Population Apoptotic (%): 55%
  Population Fragmented Nuclei (%): 9%
  Population Healthy Nuclei (%): 72%
  Population Hoechst High Intensity Objects (%): 3%
  Population Membrane Permeable-Phenotype (%): 24%
  Population Mitochondria Different-Phenotype (%): 24%
  Population Mitotic Cells (%): 45%
  Population Normal (%): 96%
  Population Pyknosed Nuclei (%): 18%
  Population Tubulin-Different-Phenotype (%): 55%
  Total Cell Count: 181
[12]
  Population Apoptotic (%): 25%
  Population Fragmented Nuclei (%): 7%
  Population Healthy Nuclei (%): 82%
  Population Membrane Permeable-Phenotype (%): 6%
  Population Mitochondria Different-Phenotype (%): 10%
  Population Mitotic Cells (%): 75%
  Population Pyknosed Nuclei (%): 10%
  Population Tubulin-Different-Phenotype (%): 13%
  Total Cell Count: 148
